Screening data from PubChem.
An excerpt weighted towards active compounds, which were near 11% of everything screened.
M1 agonist = activates the M1 muscarinic receptor | B-score at 10 µM | 64,000 tested, 3% active | CHO-M1 cells, Fluo-4 calcium fluorescence, agonist mode; active compounds read high;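 active = fluorescence rise, raw or as B-score row- and column-corrected plate score, outside the 99.7% band of its plate's samples, either direction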
S1P3 agonist = agonists of human S1P3 receptor. Q99500. S1P3 NFAT-BLA reporter cells, agonism, FRET ratio; relative to 1 µM S1P, basal subtracted. activation, % at 4.5 µM. 60,000 tested, 0.1% active. AID 373;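 active = activation above the screen-wide mean plus 3 SD, cut at about 4.5% in these data, passing the limit was not always enough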
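Assay system: stable CHO line with human S1P3, Gα16, NFAT-BLA reporter; Detection: FRET β-lactamase substrate fluorescence, excitation 405 nm, 460/535 nm emission ratio, background-subtracted; Read-out: percent activation versus median 1 µM S1P response, basal-subtracted, per plate; Incubation: cells plated overnight, compound 4 h 37 °C, substrate 2 h RT.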
M1 antagonist = blocks the rat M1 muscarinic receptor response to acetylcholine. 64,000 tested, 3.4% active. P08482. AID 628. CHO-M1 cells, Fluo-4 calcium, ACh EC80 antagonist mode; active compounds read low. B-score at 10 µM;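 active = calcium fluorescence response, raw or row-and-column corrected B-score, differing from the plate sample mean either way at a set confidence level, mostly lower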
D1 mod = allosterically modulates the human D1 dopamine receptor; HEK293 D1, CRE-luciferase, dopamine EC30 potentiation; actives deviate in either direction; B-score at 10 µM; 58,000 tested, 5.9% active; AID 641;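 active = luminescence count or its row- and column-corrected plate score outside the 99.7% band of the plate's sample wells, on either side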
Target sequence (P21728 whole entry, looked up): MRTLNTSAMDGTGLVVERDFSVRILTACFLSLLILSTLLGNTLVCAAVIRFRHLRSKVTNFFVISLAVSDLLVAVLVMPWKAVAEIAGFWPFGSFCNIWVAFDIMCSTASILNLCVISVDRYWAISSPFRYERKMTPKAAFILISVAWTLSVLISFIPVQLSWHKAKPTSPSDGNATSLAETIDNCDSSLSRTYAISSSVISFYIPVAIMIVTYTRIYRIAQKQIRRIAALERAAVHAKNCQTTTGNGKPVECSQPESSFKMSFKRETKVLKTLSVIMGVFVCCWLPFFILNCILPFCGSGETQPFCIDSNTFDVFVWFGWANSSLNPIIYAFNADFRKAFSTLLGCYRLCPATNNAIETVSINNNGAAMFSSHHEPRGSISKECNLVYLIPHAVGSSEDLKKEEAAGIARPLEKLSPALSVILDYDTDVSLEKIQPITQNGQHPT
S1P1 ag-PAM = activates or potentiates agonism at human S1P1 receptor | P21453 | S1P1 CRE-bla cells, forskolin, beta-lactamase FRET, potentiator mode; S1P1 agonist co-added at EC20, 2 nM; 100% = saturating reference agonist, 0% = basal | activation, % at 9.5 µM | 56,000 tested, 0.57% active | AID 449;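 active = activation above a cutoff set at the mean activation of all tested compounds plus 3 SD, cut at about 54% in these data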;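 note: forskolin at 4 µM as EC80 and the EC20 agonist is SEW2871; 100% = SEW2871 at its EC100 plus forskolin at EC80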
M1 agonist conf = confirmation of rat M1 muscarinic receptor agonists; shares compounds with M1 agonist; CHO-M1 cells, Fluo-4 calcium fluorescence, agonist mode; actives lie on both sides; fluorescence change (max-min) at 10 µM; 1,700 tested, 19% active; AID 1488;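 active = fluorescence change differs from the solvent-only DMSO control mean at a set confidence level in both duplicate runs; inconclusive = differs from solvent-only control mean in just one of two runs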;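 note: an EC20 dose of acetylcholine follows compound addition during the same imaging run; raw fluorescence intensity difference in instrument units with no normalization to controls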
M4 ag counter = activates rat M4 receptor in counter-screen for M1 agonists | shares compounds with M1 agonist | CHO M4/Gqi5 cells, Fluo-4 calcium fluorescence, agonist mode; actives lie on both sides | fluorescence change (max-min) at 10 µM | 1,700 tested, 9% active | AID 1741;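 active = fluorescence change differing from the plate's solvent-only control wells at 99.7% confidence in both duplicates, whether higher or lower; inconclusive = differs from solvent controls in only one of two duplicates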
Numbers without * were called inactive; ? = inconclusive; . = no result shown.

SMILES | M1 agonist | S1P3 agonist | M1 antagonist | D1 mod | S1P1 ag-PAM | M1 agonist conf | M4 ag counter
CCOc1ccc(C(C)=O)cc1CSc1nnc(-c2cccs2)n1CC1CCCO1 (centres undefined) | -0.2 | 0 | -0.33 | 0.18 | 5 | . | .
COc1cccc(N2CCN(c3ncnc4c3cnn4-c3ccc(C)cc3C)CC2)c1 | 9.7* | -3 | -1.2 | -7.4* | 6 | -12 | -31
Cc1ccc(S(=O)(=O)N2CCOCC2)cc1C(=O)Nc1ccc(-c2cn3ccsc3n2)cc1 | 3.3* | 2 | -0.0062 | -3.6 | 0 | -8.1 | ?
O=C(Nc1ccc(F)c(F)c1)c1ccc(F)c(S(=O)(=O)N2CCOCC2)c1 | 2.2 | . | -0.6 | -0.5 | . | . | .
O=C(C1CCN(S(=O)(=O)c2cccc3cccnc23)CC1)N1CCN(c2ccccc2)CC1 | -0.053 | -1 | 0.53 | -0.86 | 8 | . | .
COCCn1nnnc1C(c1ccc(O)c(OC)c1)N1CCc2ccccc2C1 (centres undefined) | 4* | 0 | 0.0035 | 0.65 | -12 | -10 | -28
CC1CCCN(C/C(O)=C(\C#N)c2nc3ccccc3[nH]2)C1 (centres undefined) | 5.4* | -1 | -4.2* | 0.04 | -41 | ? | -28
Cc1ccc(SC/C(O)=C(\C#N)c2nc3ccccc3s2)cc1 | 3.3* | -1 | -2.4 | -1.6 | 13 | -3.5 | 13
Cc1cc(-c2cc(-c3ccc(Cl)cc3)nc(N)c2C#N)co1 | -0.28 | 8 | -0.88 | . | -87 | . | .
CS(=O)(=O)N1CCC(C(=O)Nc2ccc(Oc3ccccc3)cc2)CC1 | 3.2* | -2 | -0.53 | 0.021 | 5 | ? | -70
CCOC(=O)c1ccc(NS(=O)(=O)c2cccc3nsnc23)cc1 | -0.026 | -1 | 0.02 | 2.5 | 13 | . | .
Cc1ccsc1-c1nc(CSCC(=O)N2CCN(c3ccccc3)CC2)c(C)o1 | 5* | 0 | -2.5* | 0.043 | 45 | -39* | ?
CCCCCC(=O)Nc1ccc(N2CCN(S(C)(=O)=O)CC2)cc1 | -2.3* | -1 | -0.42 | -0.18 | 8 | -0.16 | -15
CC1(C)Cc2cccc(OCC(=O)N3CCN(S(=O)(=O)c4ccccc4)CC3)c2O1 | . | 1 | . | -1.1 | -8 | . | .
N#CCCC12CCCCC1=Nc1ccccc12 (centres undefined) | -1 | -1 | -0.67 | -0.77 | 1 | . | .
Cc1ccc(C)c(N2CCN(C(=O)CN(C)S(=O)(=O)c3cnc[nH]3)CC2)c1 | 0.33 | 0 | 0.7 | 0.017 | -7 | . | .
COc1ccc(-n2ncc3c(NCCCN4CCOCC4)ncnc32)cc1 | 0.11 | -1 | -0.021 | -2.1 | -8 | . | .
O=C(c1cc(-c2cccnc2)nc2ccc(Br)cc12)N1CCC2(CC1)OCCO2 | 1.3 | -1 | 0 | -3.2 | 11 | . | .
NC(=O)C1(N2CCCCC2)CCN(C(=O)CSc2nc3ccccc3s2)CC1 | -1.2 | 0 | 0.086 | 0.7 | -7 | . | .
Cc1ccccc1S(=O)(=O)Nc1nc2ccccc2nc1N1CCOCC1 | -0.96 | 0 | -0.036 | -0.0064 | 0 | . | .
C=CCc1ccccc1OCC(O)CN1CCN(C(=O)OCC)CC1 (centres undefined) | 28* | 0 | -1.3 | -2.7 | -17 | 172* | -44
CCOC(=O)N1CCN(C(=O)c2ccc3nc(SCc4ccc(F)cc4)n(C)c3c2)CC1 | 4* | -1 | -2.8* | . | 12 | ? | -68
O=C(CC1Oc2ccccc2NC1=O)NC1CCCC1 (centres undefined) | -0.9 | -2 | 0.016 | 0.54 | -7 | . | .
COc1ccc(CCNc2nc(C)nc3c2oc2ccccc23)cc1OC | 18* | . | -2.3* | . | . | -0.11 | ?
COc1cccc(OC)c1C(=O)n1nc(C)cc1C | 0.69 | 0 | -0.64 | 0.02 | -15 | . | .
SMILES | M1 agonist | S1P3 agonist | M1 antagonist | D1 mod | S1P1 ag-PAM | M1 agonist conf | M4 ag counter
CN(C)c1ccc(NC(=O)c2sc(SCC(=O)Nc3nccs3)nc2N)cc1 | 7.1* | -1 | -0.92 | . | 10 | -27 | ?
CCOC(=O)Cc1csc(NC(=O)COc2ccccc2OC)n1 | -1.2 | . | -1.7 | 0.087 | . | . | .
O=C1c2cccc3c(N4CCCCC4)ccc(c23)C(=O)N1c1ccccn1 | 78* | -1 | -1.5 | -0.57 | 28 | 775* | 819*
CCOc1ncccc1C(=O)OCC(=O)NCCc1ccc(OC)cc1 | 0.83 | -1 | 0.41 | 0.02 | -13 | . | .
CCn1c(C)nc2cc(S(=O)(=O)C(F)(F)C(F)C(F)(F)F)ccc21 (centres undefined) | 4.7* | -2 | -1.9 | -0.8 | 42 | -7.4 | ?
CCCN1CCN(c2ncnc3c2nnn3Cc2ccccc2)CC1 | -2e-05 | -1 | -0.84 | 0.21 | 2 | . | .
O=[n+]1c2c(n([O-])c3cc(F)c(N4CCCC4)cc31)CCC2 | 92* | -1 | 0.51 | 0.23 | -20 | 632* | 549*
COc1ccc2[nH]c(=O)c(CN(CC3CCCO3)C(=O)Nc3ccc(F)cc3)cc2c1 (centres undefined) | 11* | -1 | -4.3* | -0.22 | -1 | -1 | -21
Cc1nn(-c2ccc(F)cc2)c(C)c1NS(=O)(=O)c1ccc(Cl)cc1 | 1.1 | 1 | -0.25 | 0.58 | 8 | . | .
O=C(Nc1cnc2ccccc2c1)c1ccncc1 | -0.23 | 1 | 0.32 | . | -20 | . | .
O=C(Nc1cccnc1)c1ccc(Cl)c(S(=O)(=O)N2CCCCCC2)c1 | 2.4* | -1 | -0.23 | 0.069 | 3 | ? | -48
C1=CN2CCC1C(c1ccccc1)C2 (centres undefined) | 44* | 0 | -8* | -0.31 | -11 | 428* | 7.6
O/N=C1\CCc2cc(Cl)ccc21 | 5.5* | -7 | -0.15 | . | 16 | 4.9 | -7.3
COc1ccc(C2C(C#N)=C(N)SC(N)=C2C#N)cc1OC | 38* | -3 | -0.22 | . | -15 | -11 | -51
Cc1nn(Cc2ccc(Cl)c(Cl)c2)c(C)c1NC(=O)c1cc(-c2ccc3c(c2)OCO3)on1 | 4.1* | -2 | -1.9 | -0.8 | -4 | 31 | -11
CC1Cc2nc(SCC(=O)Nc3ccc4c(c3)OCO4)n(-c3ccc(F)cc3)c(=O)c2S1 (centres undefined) | 0.66 | -1 | 0.43 | -0.063 | -2 | . | .
Cc1cc(-c2ccccc2)n(-c2ccc(C(=O)N3CCN(c4ncccn4)CC3)cc2)n1 | 9.2* | 0 | -1 | . | -17 | ? | ?
COc1ccccc1N1CCN(C(c2cc3ccc(C)cc3[nH]c2=O)c2nnnn2C2CCCC2)CC1 (centres undefined) | -2.5* | 0 | 1.3 | -0.56 | -35 | ? | -60
Cc1cccc(-c2nc(CSCC(=O)N3CCN(c4ccccn4)CC3)c(C)o2)c1 | 3.8* | -1 | -3.7* | -1.3 | 59 | -10 | ?
CC1=C(c2ccc(Cl)cc2)[N+](=O)C(C)(C)N1[O-] | 0.8 | -3 | 0.35 | -0.42 | -2 | . | .
CC(C)c1cc(CN2CCN(CCC#N)CC2)cc(C(C)C)c1O | 27* | -1 | -0.12 | 0.44 | -5 | 14 | -33
